# Experimental data taken from ChEMBL document CHEMBL1152865, “Synthesis and antimycobacterial activities of novel 6-nitroquinolone-3-carboxylic acids” (Eur J Med Chem, 2009).
# System: Mus musculus
# Assay: Phototoxicity in Swiss albino mouse exposed to 4 hrs of 18 J/cm'2 UV light irradiation assessed as ear thickness at 140 mg/kg, po after 72 hrs
# Assay type: organism-based
# Parameters: dose 140 mg/kg, route oral
# Settings: in vivo
# Outline: (§1)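 Female Swiss albino mice about 2 months old, 20-25 g, fasted at least 18 h, six per group. Single oral gavage of 140 mg/kg; vehicle 0.5% aqueous sodium carboxymethylcellulose at 10 ml/kg; lomefloxacin HCl 140 mg/kg as positive control. UVA for 4 h (about 18 J/cm²) from dosing. Both ears scored for erythema, edema and thickness pre-dose, at 4 h, and at about 24, 48, 72 and 96 h.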
row,Compound,Activity [mm]
1,O=C(O)c1cn(C2CC2)c2cc(N3CCC(N4CCCCC4)CC3)c([N+](=O)[O-])cc2c1=O,0.29

# System: Mus musculus
# Assay: Phototoxicity in Swiss albino mouse exposed to 4 hrs of 18 J/cm'2 UV light irradiation assessed as erythema at 140 mg/kg, po after 96 hrs
# Assay type: organism-based
# Parameters: dose 140 mg/kg, route oral
# Settings: in vivo
# Outline: as §1
row,Compound,Activity
1,O=C(O)c1cn(C2CC2)c2cc(N3CCC(N4CCCCC4)CC3)c([N+](=O)[O-])cc2c1=O,Non-toxic

# System: Mus musculus
# Assay: Phototoxicity in Swiss albino mouse exposed to 4 hrs of 18 J/cm'2 UV light irradiation assessed as erythema at 140 mg/kg, po
# Assay type: organism-based
# Parameters: dose 140 mg/kg, route oral
# Settings: in vivo
# Outline: as §1
row,Compound,Activity
1,O=C(O)c1cn(C2CC2)c2cc(N3CCC(N4CCCCC4)CC3)c([N+](=O)[O-])cc2c1=O,Non-toxic

# System: Mus musculus
# Assay: Phototoxicity in Swiss albino mouse assessed as ear thickness at 140 mg/kg, po measured after 4 hrs of 18 J/cm'2 UV light irradiation
# Assay type: organism-based
# Parameters: dose 140 mg/kg, route oral
# Settings: in vivo
# Outline: as §1
row,Compound,Activity [mm]
1,O=C(O)c1cn(C2CC2)c2cc(N3CCC(N4CCCCC4)CC3)c([N+](=O)[O-])cc2c1=O,0.26

# Biological target: not listed separately
# Assay: Inhibition of Mycobacterium smegmatis DNA gyrase assessed as inhibition of relaxed circular pUC18 supercoiling activity by agarose gel electrophoresis
# Parameters: species or system Mycolicibacterium smegmatis
# Settings: not given
# Outline: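 Gyrase purified from M. smegmatis, pre-incubated with compound in DMSO. Then 400 ng relaxed pUC18 added in 35 mM Tris-HCl pH 7.5, 5 mM MgCl2, 25 mM potassium glutamate, 2 mM spermidine, 2 mM ATP, BSA, yeast tRNA and 5% glycerol. Incubated 30 min at 37 °C; read-out by agarose gel electrophoresis. Ciprofloxacin and 5% DMSO reactions run as controls.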
row,Compound,IC50 [µg/mL]
1,CC(C)(C)n1cc(C(=O)O)c(=O)c2cc([N+](=O)[O-])c(N3CCN(C(c4ccccc4)c4ccc(Cl)cc4)CC3)cc21 (centres undefined),30
2,Cc1onc(-c2c(F)cccc2F)c1C(=O)N1CCN(c2cc3c(cc2[N+](=O)[O-])c(=O)c(C(=O)O)cn3C(C)(C)C)CC1,30
3,O=C(O)c1cn(-c2ccc(F)cc2)c2cc(N3CCN(C(=O)C4COc5ccccc5O4)CC3)c([N+](=O)[O-])cc2c1=O (centres undefined),30
4,O=C(O)c1cn(C2CC2)c2cc(N3CCN(C(=O)c4ccco4)CC3)c([N+](=O)[O-])cc2c1=O,30
5,CC1CN(c2cc3c(cc2[N+](=O)[O-])c(=O)c(C(=O)O)cn3-c2ccc(F)cc2)CC(C)O1 (centres undefined),20
6,O=C(O)c1cn(C2CC2)c2cc(N3CCC(O)(c4ccc(Cl)cc4)CC3)c([N+](=O)[O-])cc2c1=O,5
7,O=C(O)c1cn(C2CC2)c2cc(N3CCC(N4CCCCC4)CC3)c([N+](=O)[O-])cc2c1=O,20
8,CC(C)(C)n1cc(C(=O)O)c(=O)c2cc([N+](=O)[O-])c(N3CCN(C(=O)c4ccco4)CC3)cc21,30
9,O=C(O)c1cn(C2CC2)c2cc(N3CCC(n4c(=O)[nH]c5cc(Cl)ccc54)CC3)c([N+](=O)[O-])cc2c1=O,20
10,CC(C)(C)NC(=O)C1c2ccccc2CCN1c1cc2c(cc1[N+](=O)[O-])c(=O)c(C(=O)O)cn2C1CC1 (centres undefined),30

# System: Mus musculus
# Assay: Phototoxicity in Swiss albino mouse exposed to 4 hrs of 18 J/cm'2 UV light irradiation assessed as erythema at 140 mg/kg, po after 24 hrs
# Assay type: organism-based
# Parameters: dose 140 mg/kg, route oral
# Settings: in vivo
# Outline: as §1
row,Compound,Activity
1,O=C(O)c1cn(C2CC2)c2cc(N3CCC(N4CCCCC4)CC3)c([N+](=O)[O-])cc2c1=O,Non-toxic

# System: Mus musculus
# Assay: Phototoxicity in Swiss albino mouse exposed to 4 hrs of 18 J/cm'2 UV light irradiation assessed as ear thickness at 140 mg/kg, po after 24 hrs
# Assay type: organism-based
# Parameters: dose 140 mg/kg, route oral
# Settings: in vivo
# Outline: as §1
row,Compound,Activity [mm]
1,O=C(O)c1cn(C2CC2)c2cc(N3CCC(N4CCCCC4)CC3)c([N+](=O)[O-])cc2c1=O,0.26

# System: Mycobacterium tuberculosis
# Assay: Antibacterial activity against Mycobacterium tuberculosis H37Rv by agar dilution method
# Assay type: functional
# Settings: not given
# Outline: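 Agar dilution in Middlebrook 7H11 agar supplemented with OADC, following an approach similar to NCCLS guidance. MIC determined in duplicate.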
row,Compound,MIC [µM]
1,CC(C)(C)n1cc(C(=O)O)c(=O)c2cc([N+](=O)[O-])c(N3CCN(C(c4ccccc4)c4ccc(Cl)cc4)CC3)cc21 (centres undefined),5.44
2,CC(C)(C)NC(=O)C1c2ccccc2CCN1c1cc2c(cc1[N+](=O)[O-])c(=O)c(C(=O)O)cn2-c1ccc(F)cc1 (centres undefined),5.6
3,Cc1onc(-c2c(F)cccc2F)c1C(=O)N1CCN(c2cc3c(cc2[N+](=O)[O-])c(=O)c(C(=O)O)cn3C(C)(C)C)CC1,2.62
4,O=C(O)c1cn(-c2ccc(F)cc2)c2cc(N3CCN(C(=O)C4COc5ccccc5O4)CC3)c([N+](=O)[O-])cc2c1=O (centres undefined),2.72
5,O=C(O)c1cn(C2CC2)c2cc(N3CCN(C(=O)c4ccco4)CC3)c([N+](=O)[O-])cc2c1=O,0.69
6,CC1CN(c2cc3c(cc2[N+](=O)[O-])c(=O)c(C(=O)O)cn3-c2ccc(F)cc2)CC(C)O1 (centres undefined),3.53
7,O=C(O)c1cn(C2CC2)c2cc(N3CCC(O)(c4ccc(Cl)cc4)CC3)c([N+](=O)[O-])cc2c1=O,0.81
8,O=C(O)c1cn(C2CC2)c2cc(N3CCC(N4CCCCC4)CC3)c([N+](=O)[O-])cc2c1=O,0.43
9,CC(C)(C)n1cc(C(=O)O)c(=O)c2cc([N+](=O)[O-])c(N3CCN(C(=O)c4ccco4)CC3)cc21,6.68
10,O=C(O)c1cn(C2CC2)c2cc(N3CCC(n4c(=O)[nH]c5cc(Cl)ccc54)CC3)c([N+](=O)[O-])cc2c1=O,1.49
11,CC(C)(C)NC(=O)C1c2ccccc2CCN1c1cc2c(cc1[N+](=O)[O-])c(=O)c(C(=O)O)cn2C1CC1 (centres undefined),1.55

# System: Mus musculus
# Assay: Phototoxicity in Swiss albino mouse exposed to 4 hrs of 18 J/cm'2 UV light irradiation assessed as ear thickness at 140 mg/kg, po after 48 hrs
# Assay type: organism-based
# Parameters: dose 140 mg/kg, route oral
# Settings: in vivo
# Outline: as §1
row,Compound,Activity [mm]
1,O=C(O)c1cn(C2CC2)c2cc(N3CCC(N4CCCCC4)CC3)c([N+](=O)[O-])cc2c1=O,0.26

# System: Mus musculus
# Assay: Phototoxicity in Swiss albino mouse exposed to 4 hrs of 18 J/cm'2 UV light irradiation assessed as ear thickness at 140 mg/kg, po after 96 hrs
# Assay type: organism-based
# Parameters: dose 140 mg/kg, route oral
# Settings: in vivo
# Outline: as §1
row,Compound,Activity [mm]
1,O=C(O)c1cn(C2CC2)c2cc(N3CCC(N4CCCCC4)CC3)c([N+](=O)[O-])cc2c1=O,0.28

# System: Mus musculus
# Assay: Phototoxicity in Swiss albino mouse exposed to 4 hrs of 18 J/cm'2 UV light irradiation assessed as erythema at 140 mg/kg, po after 48 hrs
# Assay type: organism-based
# Parameters: dose 140 mg/kg, route oral
# Settings: in vivo
# Outline: as §1
row,Compound,Activity
1,O=C(O)c1cn(C2CC2)c2cc(N3CCC(N4CCCCC4)CC3)c([N+](=O)[O-])cc2c1=O,Non-toxic

# System: Mycolicibacterium smegmatis
# Assay: Antibacterial activity against Mycobacterium smegmatis ATCC 14468 by agar dilution method
# Assay type: functional
# Settings: not given
# Outline: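 Agar dilution on Middlebrook 7H11 agar with OADC supplement, following an NCCLS-type procedure; MIC read in duplicate.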
row,Compound,MIC [µM]
1,CC(C)(C)n1cc(C(=O)O)c(=O)c2cc([N+](=O)[O-])c(N3CCN(C(c4ccccc4)c4ccc(Cl)cc4)CC3)cc21 (centres undefined),10.9
2,CC(C)(C)NC(=O)C1c2ccccc2CCN1c1cc2c(cc1[N+](=O)[O-])c(=O)c(C(=O)O)cn2-c1ccc(F)cc1 (centres undefined),22.4
3,Cc1onc(-c2c(F)cccc2F)c1C(=O)N1CCN(c2cc3c(cc2[N+](=O)[O-])c(=O)c(C(=O)O)cn3C(C)(C)C)CC1,10.5
4,O=C(O)c1cn(-c2ccc(F)cc2)c2cc(N3CCN(C(=O)C4COc5ccccc5O4)CC3)c([N+](=O)[O-])cc2c1=O (centres undefined),10.9
5,O=C(O)c1cn(C2CC2)c2cc(N3CCN(C(=O)c4ccco4)CC3)c([N+](=O)[O-])cc2c1=O,1.39
6,CC1CN(c2cc3c(cc2[N+](=O)[O-])c(=O)c(C(=O)O)cn3-c2ccc(F)cc2)CC(C)O1 (centres undefined),14.2
7,O=C(O)c1cn(C2CC2)c2cc(N3CCC(O)(c4ccc(Cl)cc4)CC3)c([N+](=O)[O-])cc2c1=O,3.22
8,O=C(O)c1cn(C2CC2)c2cc(N3CCC(N4CCCCC4)CC3)c([N+](=O)[O-])cc2c1=O,1.77
9,CC(C)(C)n1cc(C(=O)O)c(=O)c2cc([N+](=O)[O-])c(N3CCN(C(=O)c4ccco4)CC3)cc21,13.3
10,O=C(O)c1cn(C2CC2)c2cc(N3CCC(n4c(=O)[nH]c5cc(Cl)ccc54)CC3)c([N+](=O)[O-])cc2c1=O,2.97
11,CC(C)(C)NC(=O)C1c2ccccc2CCN1c1cc2c(cc1[N+](=O)[O-])c(=O)c(C(=O)O)cn2C1CC1 (centres undefined),3.09

# System: Mus musculus
# Assay: Phototoxicity in Swiss albino mouse assessed as erythema at 140 mg/kg, po after 4 hrs of 18 J/cm'2 UV light irradiation
# Assay type: organism-based
# Parameters: dose 140 mg/kg, route oral
# Settings: in vivo
# Outline: as §1
row,Compound,Activity
1,O=C(O)c1cn(C2CC2)c2cc(N3CCC(N4CCCCC4)CC3)c([N+](=O)[O-])cc2c1=O,Non-toxic

# System: not listed separately
# Assay: Cytotoxicity against african green monkey Vero cells after 72 hrs by MTT assay
# Assay type: cell-based
# Settings: chlorocebus sabaeus
# Outline: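 Cells exposed to compound for 72 h; viability from cellular MTT conversion to formazan; CC50 derived.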
row,Compound,CC50 at 72 h [µM]
1,Cc1onc(-c2c(F)cccc2F)c1C(=O)N1CCN(c2cc3c(cc2[N+](=O)[O-])c(=O)c(C(=O)O)cn3C(C)(C)C)CC1,105
2,O=C(O)c1cn(-c2ccc(F)cc2)c2cc(N3CCN(C(=O)C4COc5ccccc5O4)CC3)c([N+](=O)[O-])cc2c1=O (centres undefined),54.4
3,O=C(O)c1cn(C2CC2)c2cc(N3CCN(C(=O)c4ccco4)CC3)c([N+](=O)[O-])cc2c1=O,111
4,CC1CN(c2cc3c(cc2[N+](=O)[O-])c(=O)c(C(=O)O)cn3-c2ccc(F)cc2)CC(C)O1 (centres undefined),70.8
5,O=C(O)c1cn(C2CC2)c2cc(N3CCC(O)(c4ccc(Cl)cc4)CC3)c([N+](=O)[O-])cc2c1=O,129
6,O=C(O)c1cn(C2CC2)c2cc(N3CCC(N4CCCCC4)CC3)c([N+](=O)[O-])cc2c1=O,142

# System: Mus musculus
# Assay: Phototoxicity in Swiss albino mouse exposed to 18 J/cm'2 UV light irradiation assessed as ear thickness at 140 mg/kg, po
# Assay type: organism-based
# Parameters: dose 140 mg/kg, route oral
# Settings: in vivo
# Outline: as §1
row,Compound,Activity [mm]
1,O=C(O)c1cn(C2CC2)c2cc(N3CCC(N4CCCCC4)CC3)c([N+](=O)[O-])cc2c1=O,0.24
